Bioassay records (PubChem BioAssay)
Sampled rows, rich in hits. Any-hit rate of the full collection: about 5.8%.
Cl transport mod = KCC2 (human) Cl- transport modulation; Q9H2X9; KCC2 cells, thallium flux FluoZin-2 fluorescence; B-score of Tl+ flux slope (higher = more flux/activation; lower = inhibition) at 10 µM; 190,000 tested, 2.2% active;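 active means thallium flux slope and its plate-corrected score both differing from the plate sample mean at a set confidence after two filtering rounds, in either direction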;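 further: slope of fluorescence scaled to starting intensity during 10 to 20 s after thallium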
Target sequence (Q9H2X9 whole entry, looked up): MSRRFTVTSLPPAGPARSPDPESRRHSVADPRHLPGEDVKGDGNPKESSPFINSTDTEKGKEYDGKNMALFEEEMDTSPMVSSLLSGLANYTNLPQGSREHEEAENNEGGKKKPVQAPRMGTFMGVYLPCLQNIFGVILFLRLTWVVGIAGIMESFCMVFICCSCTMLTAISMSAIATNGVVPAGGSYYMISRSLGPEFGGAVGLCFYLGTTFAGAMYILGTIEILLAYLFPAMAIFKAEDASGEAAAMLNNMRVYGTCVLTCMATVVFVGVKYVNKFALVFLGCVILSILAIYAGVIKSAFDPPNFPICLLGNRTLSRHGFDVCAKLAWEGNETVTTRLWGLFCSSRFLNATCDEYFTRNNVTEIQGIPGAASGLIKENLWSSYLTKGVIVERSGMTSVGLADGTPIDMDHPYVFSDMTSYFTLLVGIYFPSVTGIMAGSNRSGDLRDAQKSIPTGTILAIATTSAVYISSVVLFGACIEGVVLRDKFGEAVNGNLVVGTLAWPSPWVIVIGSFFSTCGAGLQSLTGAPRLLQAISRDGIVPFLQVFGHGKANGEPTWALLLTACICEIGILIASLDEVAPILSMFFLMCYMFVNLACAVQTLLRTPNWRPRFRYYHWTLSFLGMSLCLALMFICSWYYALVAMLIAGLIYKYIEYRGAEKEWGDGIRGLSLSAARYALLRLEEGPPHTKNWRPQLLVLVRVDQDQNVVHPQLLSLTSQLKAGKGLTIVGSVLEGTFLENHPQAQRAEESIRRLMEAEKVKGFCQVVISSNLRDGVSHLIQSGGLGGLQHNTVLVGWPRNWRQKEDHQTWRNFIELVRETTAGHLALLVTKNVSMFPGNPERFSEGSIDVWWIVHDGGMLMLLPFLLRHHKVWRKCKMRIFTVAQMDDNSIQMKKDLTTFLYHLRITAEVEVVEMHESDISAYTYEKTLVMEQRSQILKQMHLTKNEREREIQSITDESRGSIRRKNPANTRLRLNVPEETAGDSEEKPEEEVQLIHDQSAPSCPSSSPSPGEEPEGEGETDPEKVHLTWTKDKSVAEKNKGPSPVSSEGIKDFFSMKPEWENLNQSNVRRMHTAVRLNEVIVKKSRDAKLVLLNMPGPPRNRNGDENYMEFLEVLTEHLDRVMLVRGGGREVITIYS
NCF1 inh = p47phox (human) inhibition; 220,000 tested, 0.53% active; inhibition, % at 24.7 µM; p47phox/p22phox peptide binding, fluorescence polarization, 2 h; P14598;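 active means inhibition above about 30%, limit read from the data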;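 further: 0% = p47phox with labelled peptide and 100% = labelled peptide alone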
ROMK mod = modulators of human ROMK potassium channel | 130,000 tested, 2% active | Tet-inducible ROMK, thallium flux fluorescence; actives lie on both sides | B-score at 10 µM;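 active means signal ratio slope over the read window, or its plate-corrected B-score, at least 3 SD from the plate mean, either direction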;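 further: B-score of the F/F0 ratio slope over 7 to 12 s after thallium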
RBBP9 inhibitor = human RBBP9 hydrolase inhibition; 220,000 tested, 0.2% active; O75884; recombinant RBBP9, FP-Rh probe fluorescence polarization; AID 1515; inhibition, % at 7.94 µM;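 active means inhibition above the campaign mean of all tested compounds plus 3 SD, cut at about 14% in these data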;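 further: plate controls were DMSO wells with RBBP9 for no effect and wells lacking RBBP9 protein for full effect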
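System: RBBP9 protein / Buffer or medium: Tris/NaCl buffer pH 8.0 with 0.1% Pluronic / Probe or stimulus: Serine-hydrolase probe FP-Rh, 375 nM pre-mixing / Dosing: 7.94 µM single dose, 0.794% DMSO / Times: enzyme-compound preincubation 30 min, then probe labeling 45 min, 25 °C / Technique: fluorescence polarization (mP), excitation 525 nm, emission 598 nm / Replication: singlicate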
WT yeast gro inh = growth inhibition of WT yeast, mitochondrial fusion screen | mitochondrial fusion phenotypic screen, WT strain | AID 1362 | 190,000 tested, 2.1% active | inhibition, % at 10 µM; in the data active means inhibition above about 58%; tested in S. cerevisiae
14-3-3 Bad PPI = disrupts binding of bovine 14-3-3 zeta to phospho-Bad peptide; P63103; TR-FRET 14-3-3zeta/Dy647-pBad peptide displacement, 1 h; inhibition, % at 21.7 µM; 220,000 tested, 0.71% active;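 active means inhibition above about 70%, limit read from the data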;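 further: 0% = full 14-3-3 plus peptide FRET controls and 100% = background without 14-3-3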
KCC2 secondary = confirmation of human KCC2 transport modulators; AID 1713; normalised thallium flux (F/F0 slope) at 10 µM; shares compounds with Cl transport mod; 3,700 tested, 15% active; HEK293-KCC2, thallium flux, FluoZin2 fluorescence; hits give high values;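 active means thallium flux slope above the same plate's solvent-only control mean plus 3 SD; inconclusive means the two replicate wells disagree; inactive means no significant difference from solvent-only control wells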
KCC2 bumet counter = thallium flux persisting under bumetanide in KCC2 cells, counter-screen secondary assay. shares compounds with Cl transport mod. 3,700 tested, 49% active. HEK293-KCC2 + bumetanide/ouabain, thallium flux FluoZin2; hits give high values. normalized thallium flux at 10 µM;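 active means thallium entry rate above the same plate's blocked-transporter control wells by more than 3 SD; inconclusive means the two repeat wells disagree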;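 further: raw slope of fluorescence over initial fluorescence between 10 and 20 s after thallium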
KCC2 sec2 = confirmation of human KCC2 transport modulators | shares compounds with Cl transport mod | HEK293-KCC2, thallium flux FluoZin2 fluorescence; actives lie on both sides; F/F0 rise rate, 10–20 s post-thallium | normalized thallium flux at 10 µM | 3,700 tested, 23% active | AID 1715;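 active means thallium flux slope more than 3 SD above or below the plate's solvent-only control mean, mostly below; inconclusive means the two repeat wells disagreed; inactive means no significant shift from solvent-only controls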;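 further: raw slope with 0.1% DMSO as baseline and bumetanide as block control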
HEK counter1 = parental HEK flux effect, counter-screen. shares compounds with Cl transport mod. HEK293 parental cells, thallium flux FluoZin2, ouabain; baseline-ratio fluorescence slope, 10–20 s after thallium. thallium flux rate (normalised fluorescence) at 10 µM. 3,700 tested, 46% active;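 active means thallium flux rate significantly above the same plate's solvent-only control wells, beyond their mean plus 3 SD; inconclusive means the two replicate wells gave conflicting results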
KCC2 retest ouab = KCC2 (human) modulation, ouabain retest; AID 1717; shares compounds with Cl transport mod; HEK293-KCC2, thallium flux FluoZin2 fluorescence; bidirectional: low = inhibitor, high = activator; 3,700 tested, 48% active; raw Tl+ flux slope (below DMSO = inhibition, above = activation) at 10 µM;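 active means thallium flux slope beyond 3 SD from same-plate DMSO control mean in most replicates, usually higher, sometimes lower; inconclusive means repeat tests gave conflicting results; inactive means no significant difference from controls in most replicates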;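 further: slope of initial-normalized fluorescence between seconds 10 and 20 after thallium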
HEK293 Tl flux2 = parental HEK flux effect, counter-screen 2 | shares compounds with Cl transport mod | HEK293 parental, thallium flux FluoZin-2 fluorescence slope | thallium flux slope at 10 µM | 3,700 tested, 33% active;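 active means thallium flux slope above the same plate's solvent-control mean plus 3 SD in both duplicate wells; inconclusive means duplicate wells that disagreed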;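 further: run without ouabain in cells lacking the KCC2 cotransporter; slope of fluorescence scaled to its starting value between 10 and 20 s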
* marks the source's active call; other numbers are inactive results; u = inconclusive; x = no result given.

SMILES	Cl transport mod	NCF1 inh	ROMK mod	RBBP9 inhibitor	WT yeast gro inh	14-3-3 Bad PPI	KCC2 secondary	KCC2 bumet counter	KCC2 sec2	HEK counter1	KCC2 retest ouab	HEK293 Tl flux2
COc1ccc(S(=O)(=O)N(C)CC(=O)O)c2ccccc12	3.02*	-3.9	1.84	-8.1	-16.2	1.4	0.00661	0.0048	0.0295	0.00802	0.0185	0.0115
Cc1cccc(-c2n[nH]c(=S)n2/N=C/C=C/c2ccco2)c1	19.9*	-20.2	x	-1.8	x	-6.6	0.0057	0.0218*	0.0294	0.0178*	0.0285*	0.0158*
COc1ccccc1C(=O)NNC(=O)C(=O)NCc1ccccc1	22.7*	10.3	1.11	1.2	-15.4	-7.0	0.0247*	0.0463*	0.0368	0.0285*	0.048*	0.0141*
CN(C)c1ccc(/C=C/c2ccc3c4ccccc4ccc3[n+]2-c2ccccc2)cc1	-3.18*	-55.5	-1.3	-50.5	88.1	-12.9	0.00497	0.00409	0.0239*	u	0.014*	0.0105
COc1ccc(Cl)cc1-c1n[nH]c(=S)n1C1CCCCC1	0.0257	-8.4	1.06	-7.9	-1.0	10.7	x	x	x	x	x	x
CS(=O)(=O)NCc1nnc(SCc2ccc(C(F)(F)F)cc2)o1	0.00686	-7.0	x	-0.3	x	8.9	x	x	x	x	x	x
NC(=O)N/N=C/c1ccc(-c2cccc(C(F)(F)F)c2)o1	-0.0281	1.3	0.0547	-4.5	-38.4	-7.8	x	x	x	x	x	x
CCOC(=O)c1c(NC(=O)Cn2c(C)nc3ccccc32)sc2c1CCC2	0.559	-23.8	x	-8.2	14.9	-5.2	x	x	x	x	x	x
O=C(Oc1c(-c2ccccc2)c(=O)n2c3c(cccc13)CC2)c1ccccc1	-4.38*	-5.5	x	-4.5	x	-0.3	0.0142	0.00351	0.0273	0.00537*	0.0132*	0.00724*
Cc1ccc2[nH]c(=O)c(C(c3nnnn3CC3CCCO3)N3CCc4ccccc4C3)cc2c1 (stereo unspecified)	0.395	0.3	-1.61	-0.4	10.4	x	x	x	x	x	x	x
COCCN(Cc1nc(C2(c3ccc(C)cc3)CCCC2)no1)C(C)C	-1.4	-3.5	-0.0161	-1.1	16.1	-12.8	x	x	x	x	x	x
CCOc1ccc(C(c2c(NC(=O)c3ccccc3)sc(C)c2C)N2CCN(C)CC2)cc1 (stereo unspecified)	0.834	-14.8	x	0.0	77.9*	-13.3	x	x	x	x	x	x
Nc1ncnc(Nc2ccccc2Cl)n1	x	7.7	x	-1.4	x	-0.7	x	x	x	x	x	x
CCc1nnc(NC(=O)CCC(=O)N2CCCC2)s1	0.0308	89.9*	0.0039	-11.1	12.6	0.1	x	x	x	x	x	x
O=C(NC1CCCCC1)c1ccc(CN2CCOCC2)cc1	-2.84*	0.6	-0.476	-1.2	7.7	3.9	0.00983	0.00661	0.0344	0.00779	0.0215	0.0108
O/N=C\c1cccn1-c1ccc(Br)cc1	x	-12.1	0.524	3.0	7.2	1.3	0.00835	0.006	0.0304	0.00592	0.0189	0.00966
COc1ccc(CNC(=O)CSc2nc3[nH]ncc3c(=O)n2-c2ccccc2Br)cc1	-0.167	-0.9	0.24	-9.2	-16.6	-18.3	x	x	x	x	x	x
Cc1ccc2c(c1)C1CN(C)CCC1N2C(=S)NC(=O)c1ccc(Br)cc1 (stereo unspecified)	133*	-10.6	x	-11.3	-7.3	-11.9	0.0413*	0.112*	u	0.126*	0.0846*	0.0352*
